Published values from different studies.
Lines come from different studies, so protocols differ.
Sample: plasma

SMILES | host | route | dose | notes | Cmax
COCCOc1cnc2ccn([C@H](C)c3nnc4c(F)cc(-c5cnn(C)c5)cn34)c(=O)c2c1 | human | oral | 400 mg | multiple doses, once daily, patients | 5140 ng/mL
COc1ccc([C@@H]2CN(C(=O)[C@@H](O)CO)C[C@@]2(C)[C@@H](C)O)cc1OC1CN(c2ccc(C)cn2)C1 | human | oral | 30 mg | single dose, healthy volunteers | 669 ng/mL
CCc1nc2c(C)cc(N3CCN(CC(=O)N4CC(O)C4)CC3)cn2c1N(C)c1nc(-c2ccc(F)cc2)c(C#N)s1 | human | oral | 300 mg | single dose, fed, healthy volunteers | 3800 ng/mL
Cc1ccc(C(=O)N(CCCN)[C@@H](c2oc3cc(Cl)ccc3c(=O)c2Cc2ccccc2)C(C)C)cc1 | human | intravenous | 8 mg/m² | single dose, patients, infusion | 803 ng/mL
Oc1cc(O)c2c(c1)O[C@@H](c1ccc(O)c(O)c1)[C@@H](O)C2 | human | oral | 30 mg | single dose | 0.7 ng/mL
CC(C)(C(=O)N1CCOc2c(C#N)cncc2C1)C(F)F | human | oral | 30 mg | single dose, fasted, healthy volunteers | 417 ng/mL
Cn1c(=O)oc2ccc(-c3ccc(C[C@@H](C#N)NC(=O)[C@@H]4CNCCCO4)cc3)cc21 | male human | oral | 5 mg | single dose, healthy volunteers | 50.7 nM
CC(C)(Sc1ccncc1-c1ccc(C#N)c2ccccc12)C(=O)O | male human | oral | 20 mg | single dose, fed, healthy volunteers | 181 ng/mL
O=C(/C=C/c1cccc(S(=O)(=O)Nc2ccccc2)c1)NO | human | intravenous | 1800 mg/m² | patients | 76800 ng/mL
Br.Cc1ccc(Sc2ccccc2N2CCNCC2)c(C)c1 | human | oral | 5 mg | multiple doses, steady state, healthy volunteers | 9 ng/mL
CO[C@@H]1[C@H](OC(=O)N2CC(CCN3CCOCC3)C2)CC[C@]2(CO2)[C@H]1[C@@]1(C)O[C@@H]1CC=C(C)C | human | subcutaneous | 3.6 mg | single dose, healthy volunteers | 16.1 ng/mL
CCOc1ccc(Cc2cc([C@@H]3S[C@H](CO)[C@@H](O)[C@H](O)[C@H]3O)c(OC)cc2C)cc1 | male human | oral | 5 mg | single dose, fasted, healthy volunteers | 208 ng/mL
CCn1c(=O)c(-c2cc(NC(=O)Nc3ccccc3)c(F)cc2Br)cc2cnc(NC)cc21 | human | oral | 30 mg | single dose, patients | 133 ng/mL
CC(C)n1cc(C#N)c2cc(-n3cc(C(=O)O)cn3)ccc21 | male human | oral | 600 mg | single dose, fasted, healthy volunteers | 18200 ng/mL
Nc1cc(C(F)(F)F)c(-c2cc(N3CCOCC3)nc(N3CCOCC3)n2)cn1 | human | oral | 50 mg/day | patients | 595 ng/mL
CCCCC1=NC2(CCCC2)C(=O)N1Cc1ccc(-c2ccccc2S(=O)(=O)Nc2noc(C)c2C)c(COCC)c1 | human | oral | 200 mg | single dose, fed, healthy volunteers | 6280 ng/mL
C[C@@]1(c2cc(NC(=O)c3ccc(C#N)cn3)ccc2F)C=CSC(N)=N1 | human | oral | 150 mg | single dose | 906 ng/mL
CNC(=O)c1cc(Oc2ccc(NC(=O)Nc3cc(C(C)(C)C)nn3-c3ccc4ncccc4c3)c(F)c2)ccn1 | human | oral | 200 mg | multiple doses, twice daily | 377 ng/mL
Cn1cc(-c2ccc(S(=O)(=O)[C@@H]3C[C@@H](C(=O)NC4(C#N)CC4)N(C(=O)C4(C(F)(F)F)CC4)C3)c(C(F)(F)F)c2)cn1 | human | oral | 30 mg | single dose, fasted, healthy volunteers | 212 ng/mL
CNC(=O)c1ccccc1Sc1ccc2c(/C=C/c3ccccn3)n[nH]c2c1 | human | oral | 5 mg | single dose, fasted | 51 ng/mL
N#CN1C[C@H](n2nc(-c3ccc(Oc4ccc(Cl)cn4)cc3)c(C(N)=O)c2N)CCC12CC2 | human | oral | 600 mg | fed | 1020 ng/mL
C#Cc1cccc(Nc2ncnc3cc(OCCOC)c(OCCOC)cc23)c1 | human | oral | 50 mg | patients | 1170 nM
CC(C)(O)c1ccccc1-c1ccc2[nH]c(/C=C/c3ccc(C(F)(F)F)cc3)nc2c1 | male human | oral | 50 mg | single dose, fasted, healthy volunteers | 160 ng/mL
COc1ccc(-n2nc(C(N)=O)c3c2C(=O)N(c2ccc(N4CCCCC4=O)cc2)CC3)cc1 | human | oral | 10 mg | healthy volunteers | 261 ng/mL
CS(=O)(=O)CCNCc1ccc(-c2ccc3ncnc(Nc4ccc(OCc5cccc(F)c5)c(Cl)c4)c3c2)o1 | human | oral | 750 mg | multiple doses, twice daily, steady state, patients | 2110 ng/mL
COc1cc(C(=O)NC2CCN(C)CC2)c(F)cc1Nc1ncc(C(F)(F)F)c(Oc2cccc3c2C(=O)N(C)C3)n1 | human | oral | 10 mg | single dose, patients | 44.8 nM
C[C@@H](Oc1ccc(S(C)(=O)=O)cc1C(=O)N1C[C@@H]2C[C@]2(c2cc(C(F)(F)F)on2)C1)C(F)(F)F | human | oral | 25 mg | fasted, tablet | 219 nM
O=C(Nc1c(Cl)cncc1Cl)c1ccc(OC(F)F)c(OCC2CC2)c1 | human | oral | 0.375 mg | single dose, fasted | 9.2 ng/mL
CO[C@H]1CC[C@H](N2C(=O)CNc3ncc(-c4ccc(C(C)(C)O)nc4)nc32)CC1 | human | oral | 60 mg | patients | 319 ng/mL
FC(F)(F)c1ccc(CNc2ccc(Cc3c[nH]c4ncc(Cl)cc34)cn2)cn1 | human | oral | 1000 mg | multiple doses, patients | 4440 ng/mL
